The source of these data is ChEMBL document CHEMBL4308847, “Discovery, Structure-Activity Relationship, and Biological Characterization of a Novel Series of 6-((1 H-Pyrazolo[4,3- b]pyridin-3-yl)amino)-benzo[ d]isothiazole-3-carboxamides as Positive Allosteric Modulators of the Metabotropic Glutamate Receptor 4 (mGlu4)” (J Med Chem, 2018).

Structures are written as SMILES. Active and inactive are the calls of the source. The calls are words filed in the database; no cut-off is given here. Some results are limits rather than exact numbers.

Data set [1] is described as follows: Volume of distribution at steady state in rat administered as iv cassette dose. It is filed as ADME, organism-based. The note with it: in vivo, read-out: Vdss. Summed up: (§1)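 IV cassette in male Sprague-Dawley rats (~300 g, n = 1 per experiment), cannulated in carotid artery and jugular vein and acclimated about one week. Plasma clearance, Vss, t1/2 and MRT were derived.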

Data set [2] is described as follows: MRT in rat administered as iv cassette dose. The data set is classed as ADME, organism-based. To be noted: in vivo. Summed up:
as §1

Data set [3] addresses Cytochrome P450 3A4 (Homo sapiens, UniProt P08684). The data set is described as follows: Inhibition of CYP3A4 in human liver microsomes using midazolam as substrate preincubated for 15 mins followed by substrate addition and measured after 8 mins by LC-MS/MS analysis. It is filed as ADME. Background: Microsomes from liver hold many membrane-bound enzymes, among them those of drug oxidation.

Data set [4] addresses Cytochrome P450 2C9 (Homo sapiens, UniProt P11712). The data set is described as follows: Inhibition of CYP2C9 in human liver microsomes using diclofenac as substrate preincubated for 15 mins followed by substrate addition and measured after 8 mins by LC-MS/MS analysis. The data set is classed as ADME.
Data set [5] addresses Cytochrome P450 2D6 (Homo sapiens, UniProt P10635). The data set is described as follows: Inhibition of CYP2D6 in human liver microsomes using dextromethorphan as substrate preincubated for 15 mins followed by substrate addition and measured after 8 mins by LC-MS/MS analysis. The data set is classed as ADME.
For data set [6], the system named is P-gp. The data set is described as follows: Permeability from apical to basolateral side in MDCK cells harboring P-gp. The data set is classed as ADME, cell-based, Canis lupus familiaris. To be noted: dog, MDCK-MDR1; read-out: permeability.
Data set [7] relates to P-gp. Briefly: Permeability from basolateral to apical side in MDCK cells harboring P-gp. The note with it: dog, MDCK-MDR1; read-out: permeability. It is filed as ADME, cell-based, Canis lupus familiaris.
The subject of data set [8] is P-gp. Briefly: Efflux ratio of permeability in MDCK cells harboring P-gp. It is filed as ADME, cell-based, Canis lupus familiaris. To be noted: dog, MDCK-MDR1.
Data set [9] is described as follows: Brain to plasma partition coefficient, Kp of the compound in Sprague-Dawley rat model of haloperidol-induced catalepsy at 10 mg/kg, po. The data set is classed as ADME, organism-based. The note with it: brain and plasma. In outline: (§2)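 Male Sprague-Dawley rats given haloperidol 0.75 mg/kg i.p., then returned to cages for 60 min. Compound 10 mg/kg was dosed orally 30 min before catalepsy testing. Plasma, brain and CSF were then assayed, and free levels reported.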

The target in data set [10] is Metabotropic glutamate receptor 1 (Homo sapiens) (UniProt Q13255). The data set is described as follows: Allosteric modulation of human mGlu1 receptor assessed as change in glutamate-induced calcium mobilization at 10 uM preincubated for 2.5 mins followed by glutamate addition by Fluo-4-AM dye based fluorescence assay. It is filed as functional. In outline:
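Human mGlu1 and rat mGlu5 tested by calcium mobilization with a double addition. 10 μM compound was added, then 2.5 min later a full glutamate concentration range. A left shift of more than 2-fold was scored as potentiation. A right shift of more than 2-fold, or a depression of the maximum response by at least 75%, was scored as antagonism.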
In general terms: Calcium assays in cells follow changes in intracellular calcium, usually with a dye or a luminescent sensor.

Data set [11] addresses Metabotropic glutamate receptor 2 (Rattus norvegicus) (UniProt P31421). The data set is described as follows: Allosteric modulation of rat mGlu2 receptor expressed in HEK cells co-expressing GIRK1/2 assessed as change in glutamate-induced thallium flux preincubated for 2.5 mins followed by glutamate addition by FluoZin-2-AM dye based fluorescence assay. It is filed as cell-based. Summed up: (§3)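 HEK cells expressing GIRK1/2 plus rat mGlu2, mGlu3, mGlu7 or mGlu8, plated at 15,000 cells/well. Thallium flux was read with a double addition: 10 μM compound, then 2.5 min later a full agonist concentration-response. The agonist was glutamate, or L-AP4 for mGlu7. A left shift of more than 2-fold counted as potentiation. A right shift of more than 2-fold, or a ≥75% drop in maximum response, counted as antagonism.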

Data set [12] concerns the target Metabotropic glutamate receptor 3 (Rattus norvegicus) (UniProt P31422). Briefly: Allosteric modulation of rat mGlu3 receptor expressed in HEK cells co-expressing GIRK1/2 assessed as change in glutamate-induced thallium flux preincubated for 2.5 mins followed by glutamate addition by FluoZin-2-AM dye based fluorescence assay. The data set is classed as cell-based. In outline:
as §3

For data set [13], the target named is Metabotropic glutamate receptor 8 (Rattus norvegicus) (UniProt P70579). The data set is described as follows: Allosteric modulation of rat mGlu8 receptor expressed in HEK cells co-expressing GIRK1/2 assessed as change in glutamate-induced thallium flux preincubated for 2.5 mins followed by glutamate addition by FluoZin-2-AM dye based fluorescence assay. The data set is classed as cell-based. In outline: as §3

Data set [14] deals with T1, AhR (read out as CYP1A2 induction) (Homo sapiens, UniProt P35869).
T1 sequence (P35869 whole entry): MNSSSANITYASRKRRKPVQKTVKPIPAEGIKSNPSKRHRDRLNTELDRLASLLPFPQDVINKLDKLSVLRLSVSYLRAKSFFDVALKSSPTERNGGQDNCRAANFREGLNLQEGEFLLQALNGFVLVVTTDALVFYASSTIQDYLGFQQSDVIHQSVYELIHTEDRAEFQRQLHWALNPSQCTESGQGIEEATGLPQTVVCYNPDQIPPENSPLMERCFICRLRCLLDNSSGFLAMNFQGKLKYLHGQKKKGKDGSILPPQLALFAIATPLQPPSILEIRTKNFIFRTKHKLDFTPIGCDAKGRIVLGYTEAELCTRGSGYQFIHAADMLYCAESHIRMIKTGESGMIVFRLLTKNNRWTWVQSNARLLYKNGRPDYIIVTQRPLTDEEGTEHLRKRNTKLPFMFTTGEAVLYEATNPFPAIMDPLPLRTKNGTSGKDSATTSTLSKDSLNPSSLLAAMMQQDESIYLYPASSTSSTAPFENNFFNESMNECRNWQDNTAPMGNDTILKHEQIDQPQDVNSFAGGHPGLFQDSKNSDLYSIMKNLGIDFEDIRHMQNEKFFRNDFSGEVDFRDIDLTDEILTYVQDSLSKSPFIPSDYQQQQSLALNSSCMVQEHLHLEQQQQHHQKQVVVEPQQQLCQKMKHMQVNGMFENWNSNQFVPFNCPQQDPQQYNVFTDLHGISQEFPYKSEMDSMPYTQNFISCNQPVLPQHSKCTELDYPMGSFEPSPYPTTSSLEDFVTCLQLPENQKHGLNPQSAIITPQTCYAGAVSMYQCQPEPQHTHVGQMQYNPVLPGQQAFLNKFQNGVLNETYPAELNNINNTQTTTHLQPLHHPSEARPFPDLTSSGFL
The data set is described as follows: Activation of AhR (unknown origin) assessed as CYP1A2 induction relative to control. The data set is classed as ADME. The note with it: read-out: FC.

The nature of data set [15]: Unbound plasma concentration in Sprague-Dawley rat model of haloperidol-induced catalepsy at 10 mg/kg, po. To be noted: in vivo. The data set is classed as ADME, organism-based. Summed up:
as §2

Data set [16] can be described thus: Unbound drug level in brain of Sprague-Dawley rat model of haloperidol-induced catalepsy at 10 mg/kg, po. The note with it: in vivo. The data set is classed as ADME, organism-based. Summed up: as §2
A short description of data set [17]: AUC in rat at 15 mg/kg, po qd for 4 days measured on day 1 post dose. To be noted: in vivo.
Data set [18] is described as follows: AUC in rat at 15 mg/kg, po qd for 4 days measured on day 4 post dose. To be noted: in vivo.
The nature of data set [19]: Cmax in rat at 15 mg/kg, po qd for 4 days measured on day 4 post dose. The note with it: in vivo.

Chain of Metabotropic glutamate receptor 3 (Rattus norvegicus) (P31422 23-879 limits assumed): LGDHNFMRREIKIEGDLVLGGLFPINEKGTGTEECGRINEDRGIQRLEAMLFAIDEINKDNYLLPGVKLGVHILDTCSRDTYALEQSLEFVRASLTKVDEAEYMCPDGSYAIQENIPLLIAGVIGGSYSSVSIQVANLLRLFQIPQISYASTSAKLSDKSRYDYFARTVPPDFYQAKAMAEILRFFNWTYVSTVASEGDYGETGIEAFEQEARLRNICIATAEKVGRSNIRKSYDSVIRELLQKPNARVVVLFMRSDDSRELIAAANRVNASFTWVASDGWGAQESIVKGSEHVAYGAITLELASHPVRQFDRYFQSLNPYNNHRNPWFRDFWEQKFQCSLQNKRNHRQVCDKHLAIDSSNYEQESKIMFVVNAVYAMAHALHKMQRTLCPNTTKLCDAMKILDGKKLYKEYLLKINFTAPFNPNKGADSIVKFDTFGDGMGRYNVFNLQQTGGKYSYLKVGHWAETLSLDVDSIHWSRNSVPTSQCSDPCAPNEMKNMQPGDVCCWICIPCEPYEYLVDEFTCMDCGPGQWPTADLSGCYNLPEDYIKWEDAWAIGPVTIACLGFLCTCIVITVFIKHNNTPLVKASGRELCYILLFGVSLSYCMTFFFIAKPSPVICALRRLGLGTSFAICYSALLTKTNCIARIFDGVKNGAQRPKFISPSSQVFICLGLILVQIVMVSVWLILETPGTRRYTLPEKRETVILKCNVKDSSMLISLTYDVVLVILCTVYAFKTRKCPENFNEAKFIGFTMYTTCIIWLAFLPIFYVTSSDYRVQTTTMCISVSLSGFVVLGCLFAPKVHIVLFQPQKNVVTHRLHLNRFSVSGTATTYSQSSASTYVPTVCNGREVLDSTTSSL
Chain of Cytochrome P450 2C9 (P11712 whole entry): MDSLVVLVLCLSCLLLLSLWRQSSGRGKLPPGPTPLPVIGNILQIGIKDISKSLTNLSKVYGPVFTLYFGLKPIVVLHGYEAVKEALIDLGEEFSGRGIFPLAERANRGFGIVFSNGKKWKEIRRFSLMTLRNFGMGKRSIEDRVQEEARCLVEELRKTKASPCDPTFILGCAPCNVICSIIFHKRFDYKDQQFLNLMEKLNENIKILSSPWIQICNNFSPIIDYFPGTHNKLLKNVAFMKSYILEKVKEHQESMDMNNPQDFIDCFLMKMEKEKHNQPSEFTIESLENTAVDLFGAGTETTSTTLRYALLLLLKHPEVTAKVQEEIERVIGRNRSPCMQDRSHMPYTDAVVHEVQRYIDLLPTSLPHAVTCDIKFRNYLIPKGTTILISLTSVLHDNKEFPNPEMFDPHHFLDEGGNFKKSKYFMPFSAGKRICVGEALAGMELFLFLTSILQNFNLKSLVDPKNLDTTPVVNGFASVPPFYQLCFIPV
Chain of Cytochrome P450 2D6 (P10635 whole entry): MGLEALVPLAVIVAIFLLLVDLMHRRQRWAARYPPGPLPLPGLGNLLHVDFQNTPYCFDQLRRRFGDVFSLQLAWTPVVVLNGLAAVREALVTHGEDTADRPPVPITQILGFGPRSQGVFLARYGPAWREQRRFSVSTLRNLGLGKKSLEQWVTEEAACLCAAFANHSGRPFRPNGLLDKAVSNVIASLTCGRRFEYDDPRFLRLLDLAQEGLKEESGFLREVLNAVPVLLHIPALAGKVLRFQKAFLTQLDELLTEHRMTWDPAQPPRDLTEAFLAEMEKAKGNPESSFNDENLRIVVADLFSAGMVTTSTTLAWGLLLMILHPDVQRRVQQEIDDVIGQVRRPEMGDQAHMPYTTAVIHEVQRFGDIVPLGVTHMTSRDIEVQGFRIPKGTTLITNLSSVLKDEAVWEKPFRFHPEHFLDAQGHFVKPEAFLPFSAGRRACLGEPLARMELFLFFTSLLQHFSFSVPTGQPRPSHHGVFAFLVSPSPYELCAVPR
Chain of Metabotropic glutamate receptor 1 (Homo sapiens) (Q13255 19-1194 limits assumed): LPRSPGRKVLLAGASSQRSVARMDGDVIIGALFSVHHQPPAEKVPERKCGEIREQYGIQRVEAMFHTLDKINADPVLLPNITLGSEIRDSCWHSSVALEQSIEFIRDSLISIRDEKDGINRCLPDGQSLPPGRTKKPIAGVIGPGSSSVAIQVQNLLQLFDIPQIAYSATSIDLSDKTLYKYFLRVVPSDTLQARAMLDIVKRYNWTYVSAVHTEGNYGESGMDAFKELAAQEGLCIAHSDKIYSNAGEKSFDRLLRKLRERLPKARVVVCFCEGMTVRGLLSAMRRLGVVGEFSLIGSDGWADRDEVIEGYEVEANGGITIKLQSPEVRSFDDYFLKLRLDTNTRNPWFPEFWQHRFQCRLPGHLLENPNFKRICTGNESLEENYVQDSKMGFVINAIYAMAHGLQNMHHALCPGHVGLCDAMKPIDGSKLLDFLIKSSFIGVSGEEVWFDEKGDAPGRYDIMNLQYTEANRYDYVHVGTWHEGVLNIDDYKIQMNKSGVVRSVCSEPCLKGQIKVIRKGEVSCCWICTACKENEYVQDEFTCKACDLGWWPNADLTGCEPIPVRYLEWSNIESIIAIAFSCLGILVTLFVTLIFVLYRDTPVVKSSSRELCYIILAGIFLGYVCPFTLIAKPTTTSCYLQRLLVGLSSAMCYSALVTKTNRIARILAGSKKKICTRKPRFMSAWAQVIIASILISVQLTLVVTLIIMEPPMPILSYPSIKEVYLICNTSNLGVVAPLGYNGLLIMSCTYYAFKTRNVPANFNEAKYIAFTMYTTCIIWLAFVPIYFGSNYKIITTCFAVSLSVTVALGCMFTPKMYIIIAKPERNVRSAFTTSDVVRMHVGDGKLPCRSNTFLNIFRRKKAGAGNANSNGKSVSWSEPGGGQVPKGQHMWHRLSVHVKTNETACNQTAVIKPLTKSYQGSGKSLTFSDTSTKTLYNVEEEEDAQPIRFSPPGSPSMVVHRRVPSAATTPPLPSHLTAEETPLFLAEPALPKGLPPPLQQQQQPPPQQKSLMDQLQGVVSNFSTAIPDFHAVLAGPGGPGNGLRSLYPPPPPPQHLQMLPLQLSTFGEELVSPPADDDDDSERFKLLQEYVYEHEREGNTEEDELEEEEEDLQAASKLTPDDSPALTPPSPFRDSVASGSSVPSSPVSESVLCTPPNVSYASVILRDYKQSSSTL
Chain of Metabotropic glutamate receptor 8 (Rattus norvegicus) (P70579 whole entry): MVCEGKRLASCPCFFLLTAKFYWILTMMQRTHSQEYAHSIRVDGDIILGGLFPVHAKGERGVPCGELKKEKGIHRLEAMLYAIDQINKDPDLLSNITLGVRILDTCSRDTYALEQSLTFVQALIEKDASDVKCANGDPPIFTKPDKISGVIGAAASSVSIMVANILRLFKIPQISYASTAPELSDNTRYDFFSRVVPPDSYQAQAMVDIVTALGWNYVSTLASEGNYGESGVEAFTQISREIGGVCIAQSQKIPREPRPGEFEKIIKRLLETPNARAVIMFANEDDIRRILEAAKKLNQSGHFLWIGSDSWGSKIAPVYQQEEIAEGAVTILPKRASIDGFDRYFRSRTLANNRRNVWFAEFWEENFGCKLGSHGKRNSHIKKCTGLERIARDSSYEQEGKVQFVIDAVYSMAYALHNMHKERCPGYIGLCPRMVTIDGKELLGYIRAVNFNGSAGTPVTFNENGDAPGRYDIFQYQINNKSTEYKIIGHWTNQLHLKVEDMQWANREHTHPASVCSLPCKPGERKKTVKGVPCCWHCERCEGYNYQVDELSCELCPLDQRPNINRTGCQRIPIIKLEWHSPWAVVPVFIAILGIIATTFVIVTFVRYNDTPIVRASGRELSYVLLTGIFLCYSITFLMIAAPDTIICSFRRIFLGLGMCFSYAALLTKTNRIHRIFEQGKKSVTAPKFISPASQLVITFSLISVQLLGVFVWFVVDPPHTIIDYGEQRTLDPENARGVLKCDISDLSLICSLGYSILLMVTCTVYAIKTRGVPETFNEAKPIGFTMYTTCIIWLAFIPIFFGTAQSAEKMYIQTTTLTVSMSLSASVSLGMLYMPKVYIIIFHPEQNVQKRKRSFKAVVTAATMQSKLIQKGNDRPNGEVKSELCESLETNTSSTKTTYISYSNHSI
Chain of Metabotropic glutamate receptor 2 (Rattus norvegicus) (P31421 19-872 limits assumed): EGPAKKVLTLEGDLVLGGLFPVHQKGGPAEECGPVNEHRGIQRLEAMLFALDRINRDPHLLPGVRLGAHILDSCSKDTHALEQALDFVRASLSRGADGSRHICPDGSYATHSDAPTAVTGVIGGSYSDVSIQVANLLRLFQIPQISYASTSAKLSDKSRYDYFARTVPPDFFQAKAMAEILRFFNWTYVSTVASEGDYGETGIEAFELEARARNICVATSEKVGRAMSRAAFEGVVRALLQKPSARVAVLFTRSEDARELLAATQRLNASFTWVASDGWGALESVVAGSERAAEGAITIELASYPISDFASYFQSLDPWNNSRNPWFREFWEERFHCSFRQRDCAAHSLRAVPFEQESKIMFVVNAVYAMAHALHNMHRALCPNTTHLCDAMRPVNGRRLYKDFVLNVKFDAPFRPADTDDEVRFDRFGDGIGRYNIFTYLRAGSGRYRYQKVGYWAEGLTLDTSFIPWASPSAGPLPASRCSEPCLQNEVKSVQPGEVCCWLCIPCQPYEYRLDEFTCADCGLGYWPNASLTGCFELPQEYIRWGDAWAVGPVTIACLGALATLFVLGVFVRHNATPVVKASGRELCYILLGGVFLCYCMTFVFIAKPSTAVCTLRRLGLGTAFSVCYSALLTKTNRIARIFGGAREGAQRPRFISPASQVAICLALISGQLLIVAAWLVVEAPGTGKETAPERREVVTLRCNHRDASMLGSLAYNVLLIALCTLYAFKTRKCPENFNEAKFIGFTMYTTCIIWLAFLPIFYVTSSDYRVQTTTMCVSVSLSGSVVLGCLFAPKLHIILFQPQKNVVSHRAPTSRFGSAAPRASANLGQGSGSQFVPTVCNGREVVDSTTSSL

`O=C(NC1CC(F)(F)C1)c1nsc2cc(Nc3n[nH]c4cccnc34)ccc12`: the Vd in data set [1] came to 1.6 L/kg. The same molecule gave an MRT in data set [2] of 8.5 h. For the same molecule, the 50% inhibitory concentration (IC50) in [3], in data set [4] and in [5] was greater than 30 µM in each case. For the same molecule, the Papp A→B in data set [6] is 2.9 ×10⁻⁶ cm/s. Besides, the Papp B→A in data set [7] was 5.4 ×10⁻⁶ cm/s. In addition, the efflux ratio in data set [8] came to 1.9. The Kp in [9] came to 0.23. The outcome in [10], in [11], in data set [12] and in data set [13] was inactive.
On to `CC(C)(C)Cc1noc2cc(Nc3n[nH]c4nccnc34)ccc12`, for which the fold induction in data set [14] was determined as 6.4. Also, the “Cp(f)” value in [15] is 11.2 nM. In addition, the “Drug uptake(free)” value in [16] was 5.8 nM. Also, the values for the AUC at 96 h in [17] and in data set [18] were 624 ng·h/mL and 690 ng·h/mL, respectively. Besides, the Cmax in data set [19] worked out at 62.8 ng/mL.

A word on the MRT: it is the average time that molecules of a dose stay in the body. The IC50 is the concentration that gives 50% inhibition. A word on the efflux ratio: it is the permeability from basolateral to apical divided by that in the opposite direction, in the common usage. A word on the Kp: it is the ratio of the level in a tissue or fluid to that in plasma or blood. In general, AUC refers to the area under the concentration-time curve, a measure of exposure. The term Cmax denotes the peak of the concentration-time curve.
